An excerpt weighted towards active compounds, which were near 9.2% of everything screened.
bCat KO growth: beta-catenin-lacking colon tumor cell growth suppression. HCT116 beta-catenin knockout viability, CellTiter-Glo, 60 h; active compounds read low. viability, % at 10 µM. AID 818. actives 1.5% (n = 140,000);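 active means viability at or under a set limit, the compound median less 4 SD, cut at about 6% in these data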
Dynein transport: blocks dynein driven cargo transport along microtubules | actives 0.47% (n = 220,000) | 3617.4 mouse cells, GR-EGFP nuclear translocation imaging; test concentration mostly 20 µM; stimulated with dexamethasone, 1 µM; active compounds read low | z-score, hits read low;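 active means plate z-score of nuclear minus cytoplasmic receptor signal below a set negative limit, without overly bright fluorescence or cell loss, cut at about -3.5 in these data, passing the limit was not always enough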;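 further: z-score of nuclear minus cytoplasmic ring GR-EGFP intensity difference per well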
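Buffer or medium: tet-free medium with charcoal-stripped serum / Also added: dexamethasone agonist, 1.0 µM final, for 30 min / Timing: induction 48 h, compound 1 h, agonist 30 min / Measured by: high-content fluorescence imaging after fixation / Read-out: nuclear-to-cytoplasmic GR-EGFP distribution per well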
HCT116 PTEN-null: PTEN-deleted cell growth suppression; HCT116 PTEN-null viability, CellTiter-Glo, 60 h; active compounds read low; viability, % at 10 µM; actives 1.2% (n = 140,000);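 active means viability at or below a set limit, 4 SD under the median of all tested compounds, cut at about 3.7% in these data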;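 further: PTEN knockout HCT116 line with beta catenin targeted HCT116 as companion control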
Lmaj promast: inhibitors of Leishmania major promastigote growth; Leishmania major promastigotes, resazurin fluorescence viability; inhibition, % at 10 µM; actives 9% (n = 200,000); in the data active means inhibition above about 50%;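 further: promastigotes grown with compound for 44 hours at 28 °C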
Autophagy HCS: autophagy modulation, high-content screen; MEF GFP-LC3 puncta imaging; test concentration mostly 10 µM; calls only at 10 µM (by protocol); actives 0.98% (n = 190,000);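 active means percentage of spot-positive cells more than 3 SD above its plate mean, without a fluorescence outlier flag or 80% toxicity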
A number is an active result; – = inactive; ? = inconclusive; · = no result shown; + = active, no number; ! = not active in a repeat.

SMILES	bCat KO growth	Dynein transport	HCT116 PTEN-null	Lmaj promast	Autophagy HCS
CCOC(=O)N1CCN(CC(O)COc2ccccc2C(C)C)CC1 (stereo not drawn)	–	–	–	70.1	–
Cc1ccc2c(n1)sc1c(-c3ccc(Br)cc3)c(C#N)c(N)nc12	–	–	3.2	–	–
Cc1ccccc1OCC(O)CN(Cc1ccccc1O)C1CCCCC1 (stereo not drawn)	·	–	·	91	–
COc1ccc(/C=C/C(=O)Nc2cccc(S(=O)(=O)N3CCCC3)c2)cc1OC	·	–	·	55	–
CCn1c2ccccc2c2cc(/C=N/NC(=O)c3ccc(O)cc3)ccc21	–	–	–	67.1	–
Cc1oc(-c2cccs2)nc1CN1CC[C@@](O)(c2ccccc2)[C@H]2CCCC[C@@H]21	·	–	·	–	–
COc1cnc(-c2ccccn2)nc1Oc1ccc(Cl)c2ccccc12	–	·	–	100.5	–
CC1CCC(C(C)C)C(OC(=O)Cn2c(-c3ccc(Br)cc3)[n+](C)c3ccccc32)C1 (stereo not drawn)	·	–	·	100	+!
O=c1c(Cl)c(NCc2ccc(F)cc2)cnn1C12CC3CC(CC(C3)C1)C2	–	–	–	73	–
Cc1cc(C)nc(SCC(N)=O)n1	·	–	·	·	·
Cn1nccc1NS(=O)(=O)c1ccc(NC(=O)C(F)(F)F)cc1	·	–	·	·	·
Cc1ccc(C(=O)c2oc3nc(C)cc(C)c3c2N)cc1	–	–	–	64	–
COc1ccccc1NC(=O)C1=C(C)NC(SCC(=O)c2ccccc2)=C(C#N)C1c1ccco1 (stereo not drawn)	–	–	–	–	–
O=c1c2c(nc3c(-c4ccccc4)c[nH]n13)CCCC2	–	–	–	73.7	–
CNC(=O)/C(C#N)=C/c1c(N(Cc2ccccc2)Cc2ccccc2)nc2c(C)cccn2c1=O	–	–	–	72	–
CCn1c(=S)sc2c(=O)n(-c3ccccc3)c(SC)nc21	–	–	–	87	–
COc1cc(OC)c(-c2nnc(-c3ccc(OC)c(OC)c3OC)o2)cc1OC	–	–	–	56	–
COc1ccc(OC)c(/C=C/C(=O)N2CCCc3ccccc32)c1	·	–	·	–	–
COC(=O)CSc1nc2cc(OC)ccc2cc1C#N	–	–	–	–	–
Cc1occc1-c1nnc(SCC(=O)N2CCCCC2)o1	·	–	·	–	–
COc1ccc(CC(=O)Nc2ccc(C(=O)NCC(C)C)cc2)cc1	–	–	–	54.5	–
NC1=NC(=O)/C(=C/c2c(OS(=O)(=O)c3ccc(Cl)cc3)ccc3ccccc23)S1	–	–	–	61	–
CCN(c1ccccc1)S(=O)(=O)c1ccc(C(C(=O)OC)C(=O)OC)c([N+](=O)[O-])c1	·	–	·	99.0	–
CCSc1nc2ccccc2n1C(=O)/C=C/c1ccc(OC)c(OC)c1	5.4	–	–	–	–
CN1C=C/C(=C\c2cc[n+](C)c3ccccc23)c2ccccc21	·	–	·	100.6	–
SMILES	bCat KO growth	Dynein transport	HCT116 PTEN-null	Lmaj promast	Autophagy HCS
O=C(COc1ccc(Cl)cc1Cl)NCC(=O)N/N=C/c1c[nH]c2ccccc12	–	–	–	70	–
CC(C)N1CC=C2C(C#N)=C(N)C(C#N)(C#N)C(c3ccccc3)C2C1 (stereo not drawn)	–	–	–	–	?
COc1ccc(-n2c(C)cc(C(=O)CN3CCCCC3)c2C)cc1	·	–	·	–	–
O=C1/C(=C\c2ccco2)SC(=S)N1C1CCS(=O)(=O)C1 (stereo not drawn)	·	–	·	·	·
Cc1ccc(C#CC(C)(O)C(C)(C)C)cn1 (stereo not drawn)	·	–	·	·	·
CCCOC(=O)c1c(NC(=O)CSc2nc(-c3ccco3)cc(C(F)(F)F)n2)sc(C(=O)OC)c1C	–	–	–	–	–
CC(C)NCCCCOc1ccccc1-c1ccccc1	–	–	–	98	–
CCN1CCN(CCCNC(=O)C2c3ccccc3C(=O)N(c3ccc(OC)cc3)C2c2ccc(OC)cc2)CC1 (stereo not drawn)	·	–	·	–	–
O=C(O)CN1C(=O)/C(=C/C=C/c2ccccc2)SC1=S	·	–	·	–	–
CC(=O)N1CCc2ccc(S(=O)(=O)N3CCN(C)CC3)cc21	–	–	–	53	–
Cc1cc(C)c(NC(=O)CSc2nc3[nH]ncc3c(=O)[nH]2)c(C)c1	·	–	·	–	–
CCC(=O)OCC(=O)Nc1cc([N+](=O)[O-])ccc1Cl	·	–	·	–	–
O=C(Cc1ccccc1)NNc1ccc2ccccc2c1	·	–	·	96	–
Cc1ccc(NCC(O)C(O)C(O)CO)c(N=Nc2ccccc2)c1C (stereo not drawn)	·	–	·	·	·
COc1cccc(NC(=S)N2CCn3cccc3C2c2cccnc2)c1 (stereo not drawn)	·	–	·	88.0	–
C=CCc1cc(Cl)ccc1OCCNCCOC	·	–	·	95.0	–
CCc1ccc(Nc2nnc(SCC(=O)Nc3sccc3C(N)=O)s2)cc1	–	–	–	98.1	–
O=C(Nc1nc2ccccc2s1)C1CC(=O)N(c2ccc(F)cc2)C1 (stereo not drawn)	–	–	–	–	–
O=C(O)Cn1cc(/C=c2/sc3nc4ccccc4n3c2=O)c2ccccc21	·	–	·	–	–
Cc1ccc(C)c(NC(=O)c2ccc3c(c2)N(Cc2ccc(F)cc2)C(=O)CS3=O)c1 (stereo not drawn)	–	–	–	–	–
O=C(COc1ccc([N+](=O)[O-])cc1)Nn1cnnc1	·	–	·	–	–
Cc1cc(C)n(-c2ccc(C(=O)OCC(=O)Nc3cc(Cl)ccc3[N+](=O)[O-])cc2)n1	–	–	–	59	–
CCc1ccc(-c2nc(CN3CCCC(C(=O)O)C3)c(C)o2)cc1 (stereo not drawn)	–	–	–	–	·
CC(C)C[C@H](NC(=O)c1nc[nH]c1C(=O)N1CCN(c2ccccc2)CC1)C(=O)OCc1ccccc1	·	–	·	·	·
O=C(CCc1ccccc1)NNC(=S)NC(=O)c1ccccc1	–	–	–	–	–
SMILES	bCat KO growth	Dynein transport	HCT116 PTEN-null	Lmaj promast	Autophagy HCS
Cc1ccc(SCCC(=O)N2CCCC2)cc1	–	–	–	–	–
CCC(CO)[n+]1c(C)cc(/C=C2\Sc3ccccc3N2Cc2ccccc2)cc1C (stereo not drawn)	1.4	–	1.6	100.4	+
Cc1nnc(SCC(=O)N(Cc2ccccc2)C(C)(C)C)[nH]c1=O	·	–	·	–	–
CCN(CC)CCC(C)OC(c1ccccc1)c1ccccc1 (stereo not drawn)	·	–	·	100	–
CCN(CC(O)COCc1ccc(Cl)cc1)C1CCCCC1 (stereo not drawn)	·	–	·	68	–
CC(C)(C)NC(=O)COc1ccc(CNCc2cccnc2)cc1	·	–	·	89	–
Cc1cccc(N2CCC(N3CCN(C4CCCCC4)C(CCO)C3)CC2)c1C (stereo not drawn)	·	–	·	88	–
COc1ccccc1N1CCN(C(=O)Nc2cccc(Cl)c2)CC1	–	–	·	78	–

High-throughput results as filed in PubChem BioAssay.
